According to ChEMBL document CHEMBL1821586, “Identification and biological activities of new taccalonolide microtubule stabilizers” (J Med Chem, 2011):
Calls of active or inactive are those of the source. The calls are words filed in the database; no cut-off is given here.

What was measured:
[1] = Antitumor activity against mouse 16/C cells allografted in mouse B6C3F1 assessed as decrease in tumor mass at 73.5 mg/kg, iv; assay type: functional
Outline: (§1)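 Female B6C3F1 mice (mean 19.3 ± 1.0 g) carried bilateral s.c. Mammary 16/C tumor fragments implanted day 0, 5 mice/group. […] All were given IV in 0.2 ml. Tumor mass = L×W²/2, measured 2–3 times weekly. %T/C = treated/control median mass, zeros included, taken when control tumors reach ~700–1200 mg.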

[2] = Antitumor activity against mouse 16/C cells allografted in mouse B6C3F1 assessed as delay in tumor growth at 73.5 mg/kg, iv relative to control; assay type: functional
Outline: (§2)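 Mammary 16/C fragments implanted s.c. bilaterally in female B6C3F1 mice on day 0, 5 mice/group, IV dosing in 0.2 ml. Tumors measured 2–3 times weekly. T-C = median days for treated vs control tumors to reach 1000 mg. Gross log cell kill = (T-C)/3.32×Td, with Td the doubling time from a log-linear fit of control tumor growth.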

[3] = test system: HeLa; experiment: Cell cycle arrest in human HeLa cells assessed as accumulation of cells at G2/M phase at 12 nM after 18 hrs by flow cytometric analysis; assay type: functional, cell-based
Outline: (§3)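 DNA stained with propidium iodide (Krishan's reagent); DNA content measured by flow cytometry and plotted as PI intensity vs events.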

[4] = test system: Mus musculus; experiment: Toxicity in B6C3F1 mouse allografted with mouse 16/C cells assessed as mean body weight loss at 73.5 mg/kg, iv (reference value: -2.2%); assay type: organism-based; parameters: dose 73.5 mg/kg, route intravenous; conditions: in vivo
[5] = test system: HeLa; experiment: Inhibition of beta tubulin in human HeLa cells assessed asultiple abnormal mitotic spindle formation at 12 nM after 18 hrs by immunofluorescence analysis; assay type: cell-based
[6] = test system: HeLa; experiment: Induction of interphase microtubule bundling in human HeLa cells at 0.5 uM after 18 hrs by indirect immunofluorescence analysis; assay type: cell-based
[7] = Antitumor activity against mouse 16/C cells allografted in mouse B6C3F1 assessed as gross log cell killing at 73.5 mg/kg, iv relative to control; assay type: functional
[8] = test system: HeLa; experiment: Inhibition of beta tubulin in human HeLa cells assessed asultiple abnormal mitotic spindle formation at 57 uM after 18 hrs by immunofluorescence analysis; assay type: cell-based
[9] = test system: HeLa; experiment: Induction of interphase microtubule bundling in human HeLa cells at 57 uM after 18 hrs by indirect immunofluorescence; assay type: cell-based
[10] = test system: HeLa; experiment: Antiproliferative activity against human HeLa cells after 48 hrs by SRB assay; assay type: functional, cell-based
Outline: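 HeLa cells grown in BME with 10% FBS and 50 µg/ml gentamicin, drug-treated 48 h, proliferation read by SRB assay.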

[11] = test system: HeLa; experiment: Cell cycle arrest in human HeLa cells assessed as accumulation of cells at G2/M phase at 111 uM after 18 hrs by flow cytometric analysis; assay type: functional, cell-based; outline: as §3
[12] = test system: HeLa; experiment: Induction of interphase microtubule bundling in human HeLa cells at 0.32 uM after 18 hrs by indirect immunofluorescence; assay type: cell-based
[13] = test system: HeLa; experiment: Cell cycle arrest in human HeLa cells assessed as accumulation of cells at G2/M phase at 0.32 uM after 18 hrs by flow cytometric analysis; assay type: functional, cell-based; outline: as §3
[14] = test system: HeLa; experiment: Inhibition of beta tubulin in human HeLa cells assessed asultiple abnormal mitotic spindle formation at 0.32 uM after 18 hrs by immunofluorescence analysis; assay type: cell-based
[15] = test system: HeLa; experiment: Cell cycle arrest in human HeLa cells assessed as accumulation of cells at G2/M phase at 0.8 uM after 18 hrs by flow cytometric analysis; assay type: functional, cell-based
[16] = test system: HeLa; experiment: Inhibition of beta tubulin in human HeLa cells assessed asultiple abnormal mitotic spindle formation at 0.8 uM after 18 hrs by immunofluorescence analysis; assay type: cell-based
[17] = test system: HeLa; experiment: Induction of interphase microtubule bundling in human HeLa cells at 0.8 uM after 18 hrs by indirect immunofluorescence analysis; assay type: cell-based
[18] = test system: HeLa; experiment: Induction of interphase microtubule bundling in human HeLa cells at 3.5 uM after 18 hrs by indirect immunofluorescence analysis; assay type: cell-based
[19] = test system: HeLa; experiment: Cell cycle arrest in human HeLa cells assessed as accumulation of cells at G2/M phase at 3.5 uM after 18 hrs by flow cytometric analysis; assay type: functional, cell-based; outline: as §3
[20] = test system: HeLa; experiment: Inhibition of beta tubulin in human HeLa cells assessed asultiple abnormal mitotic spindle formation at 3.5 uM after 18 hrs by immunofluorescence analysis; assay type: cell-based
[21] = test system: HeLa; experiment: Inhibition of beta tubulin in human HeLa cells assessed asultiple abnormal mitotic spindle formation at 0.6 uM after 18 hrs by immunofluorescence analysis; assay type: cell-based
[22] = test system: HeLa; experiment: Cell cycle arrest in human HeLa cells assessed as accumulation of cells at G2/M phase at 0.6 uM after 18 hrs by flow cytometric analysis; assay type: functional, cell-based; outline: as §3
[23] = test system: HeLa; experiment: Induction of interphase microtubule bundling in human HeLa cells at 0.6 uM after 18 hrs by indirect immunofluorescence; assay type: cell-based
[24] = Antitumor activity against mouse 16/C cells allografted in mouse B6C3F1 assessed as delay in tumor growth at 90 mg/kg, iv administered on days 1,4,6, 8, 9, 10 and 11 relative to control; assay type: functional; outline: as §2
[25] = test system: Mus musculus; experiment: Toxicity in B6C3F1 mouse allografted with mouse 16/C cells assessed as mean body weight loss at 54 mg/kg, iv administered on days 1,4,6, 8, 9, 10 and 11 (reference value: -2.2%); assay type: organism-based; parameters: dose 54 mg/kg, route intravenous; conditions: in vivo
[26] = Toxicity in B6C3F1 mouse allografted with mouse 16/C cells assessed as lethality at 54 mg/kg, iv administered on days 1,4,6, 8, 9, 10 and 11 measured after 12 days relative to control; assay type: organism-based; parameters: dose 54 mg/kg, route intravenous; conditions: in vivo, read-out: Activity
Outline: (§4)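 Female B6C3F1 mice, 5 per group, bore bilateral s.c. Mammary 16/C fragments. Taccalonolides in DMSO:Cremophor diluted with water were given i.v. on days 1, 4, 6 plus a later dose (A, N) or days 8, 9, 11 (E). Mice were weighed and observed daily, and lethality was recorded per group.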

[27] = Antitumor activity against mouse 16/C cells allografted in mouse B6C3F1 assessed as gross log cell killing at 54 mg/kg, iv administered on days 1,4,6, 8, 9, 10 and 11 relative to control; assay type: functional
Outline: (§5)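 Mammary 16/C tumor fragments implanted bilaterally s.c. in female B6C3F1 mice on day 0, 5 mice/group. Taccalonolides in 50% DMSO:50% Cremophor stock, diluted with sterile water, given i.v. in 0.2 ml on days 1, 4, 6, plus one dose 2–3 days later (A, N) or further doses days 8, 9, 11 (E). Tumor mass = length × width²/2, measured 2–3 times weekly. Gross log cell kill = (T-C)/3.32 × Td, with T-C the days to 1000 mg.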

[28] = test system: Mus musculus; experiment: Toxicity in B6C3F1 mouse allografted with mouse 16/C cells assessed as mean body weight loss at 90 mg/kg, iv administered on days 1,4,6, 8, 9, 10 and 11 (reference value: -2.2%); assay type: organism-based; parameters: dose 90 mg/kg, route intravenous; conditions: in vivo
[29] = Antitumor activity against mouse 16/C cells allografted in mouse B6C3F1 assessed as delay in tumor growth at 54 mg/kg, iv administered on days 1,4,6, 8, 9, 10 and 11 relative to control; assay type: functional; outline: as §2
[30] = Toxicity in B6C3F1 mouse allografted with mouse 16/C cells assessed as lethality at 90 mg/kg, iv administered on days 1,4,6, 8, 9, 10 and 11 measured after 12 days relative to control; assay type: organism-based; parameters: dose 90 mg/kg, route intravenous; conditions: in vivo, read-out: Activity; outline: as §4
[31] = Antitumor activity against mouse 16/C cells allografted in mouse B6C3F1 assessed as gross log cell killing at 90 mg/kg, iv administered on days 1,4,6, 8, 9, 10 and 11 relative to control; assay type: functional; outline: as §5
[32] = test system: HeLa; experiment: Cell cycle arrest in human HeLa cells assessed as accumulation of cells at G2/M phase at 2.5 uM after 18 hrs by flow cytometric analysis; assay type: functional, cell-based; outline: as §3
[33] = test system: HeLa; experiment: Induction of interphase microtubule bundling in human HeLa cells at 2.5 uM after 18 hrs by indirect immunofluorescence analysis; assay type: cell-based
[34] = Antitumor activity against mouse 16/C cells allografted in mouse B6C3F1 assessed as decrease in tumor mass at 54 mg/kg, iv administered on days 1,4,6, 8, 9, 10 and 11 relative to control; assay type: functional; outline: as §1
[35] = Antitumor activity against mouse 16/C cells allografted in mouse B6C3F1 assessed as decrease in tumor mass at 90 mg/kg, iv administered on days 1,4,6, 8, 9, 10 and 11 relative to control; assay type: functional; outline: as §1
[36] = test system: HeLa; experiment: Inhibition of beta tubulin in human HeLa cells assessed asultiple abnormal mitotic spindle formation at 2.5 uM after 18 hrs by immunofluorescence analysis; assay type: cell-based
[37] = test system: HeLa; experiment: Induction of interphase microtubule bundling in human HeLa cells at 13.5 uM after 18 hrs by indirect immunofluorescence; assay type: cell-based
[38] = test system: HeLa; experiment: Inhibition of beta tubulin in human HeLa cells assessed asultiple abnormal mitotic spindle formation at 13.5 uM after 18 hrs by immunofluorescence analysis; assay type: cell-based
[39] = test system: HeLa; experiment: Cell cycle arrest in human HeLa cells assessed as accumulation of cells at G2/M phase at 13.5 uM after 18 hrs by flow cytometric analysis; assay type: functional, cell-based; outline: as §3

## CC(=O)O[C@H]1C(=O)[C@@]2(C)[C@H]([C@H](OC(=O)c3ccccc3)[C@]3(O)C[C@H](OC(=O)[C@H](O)[C@@H](NC(=O)c4ccccc4)c4ccccc4)C(C)=C1C3(C)C)[C@]1(OC(C)=O)CO[C@@H]1C[C@@H]2O [PACLITAXEL]
[1]
  T/C: 0%
[2]
  Time: 19 days
[3]
  Activity: Active
[4]
  Activity: -6.3%
[5]
  inhibition: Active
[6]
  Activity: Active
[7]
  LCK: 4.8

## CC(=O)O[C@@H]1[C@H]2[C@@H]3[C@@H](OC(C)=O)C(=O)[C@@]4(O)C[C@@H]5O[C@@H]5[C@H](OC(C)=O)[C@]4(C)[C@H]3C[C@H](OC(C)=O)[C@]2(C)[C@@H]2[C@@H]1[C@]1(C)C(=C[C@H]2C)OC(=O)[C@@]1(C)O [TACCALONOLIDE R]
[8]
  inhibition: Active
[9]
  Activity: Active
[10]
  IC50: 13100 nM
[11]
  Activity: Active

## CC(=O)O[C@@H]1[C@H]2[C@H]3[C@H]([C@H](OC(C)=O)[C@H](OC(C)=O)[C@]2(C)[C@@H]2[C@@H]1[C@]1(C)C(=C[C@H]2C)OC(=O)[C@@]1(C)O)[C@@]1(C)[C@@H](OC(C)=O)[C@H]2O[C@H]2C[C@]1(O)C(=O)[C@@H]3OC(C)=O [TACCALONOLIDE AA]
[10]
  IC50: 32.3 nM
[12]
  Activity: Active
[13]
  Activity: Active
[14]
  inhibition: Active

## CC(=O)O[C@H]1[C@H]2[C@H]([C@@H]3[C@@H](O)[C@@H]4[C@H]([C@H](C)C=C5OC(=O)[C@@](C)(O)[C@@]54C)[C@@]3(C)[C@H]1OC(C)=O)[C@@H](O)C(=O)[C@H]1C[C@@H]3O[C@@H]3[C@H](OC(C)=O)[C@]21C [TACCALONOLIDE B]
[15]
  Activity: Active
[16]
  inhibition: Active
[10]
  IC50: 190 nM
[17]
  Activity: Active

## CC(=O)O[C@@H]1[C@H]2[C@@H]3[C@@H](OC(C)=O)C(=O)[C@@]4(O)C[C@@H]5O[C@@H]5[C@H](OC(=O)CC(C)C)[C@]4(C)[C@H]3C[C@H](OC(C)=O)[C@]2(C)[C@@H]2[C@@H]1[C@]1(C)C(=C[C@H]2C)OC(=O)[C@@]1(C)O [TACCALONOLIDE T]
[18]
  Activity: Active
[19]
  Activity: Active
[20]
  inhibition: Active
[10]
  IC50: 335 nM

## CC(=O)O[C@@H]1[C@H]2[C@H]3[C@H]([C@H](OC(C)=O)[C@H](OC(C)=O)[C@]2(C)[C@@H]2[C@@H]1[C@]1(C)C(=C[C@H]2C)OC(=O)[C@@]1(C)O)[C@@]1(C)[C@@H](OC(C)=O)[C@H]2O[C@H]2C[C@]1(O)C(=O)[C@@H]3O [TACCALONOLIDE Z]
[21]
  inhibition: Active
[10]
  IC50: 120 nM
[22]
  Activity: Active
[23]
  Activity: Active

## CC(=O)O[C@@H]1[C@H]2[C@@H]3[C@@H](O)C(=O)[C@H]4C[C@@H]5O[C@@H]5[C@H](OC(C)=O)[C@]4(C)[C@H]3C[C@H](OC(C)=O)[C@]2(C)[C@@H]2[C@@H]1[C@]1(C)C(=C[C@H]2C)OC(=O)[C@@]1(C)O [TACCALONOLIDE E]
[24]
  Time: 5 days
[25]
  Activity: -2%
[26]
  mortality at 288 h: 0%
[10]
  IC50: 644 nM
[27]
  LCK: 0.25
[28]
  Activity: -4.1%
[29]
  Time: 1 days
[30]
  mortality at 288 h: 0%
[31]
  LCK: 1.25
[32]
  Activity: Active
[33]
  Activity: Active
[34]
  T/C: 81%
[35]
  T/C: 17%
[36]
  inhibition: Active

## CC(=O)O[C@H]1[C@H]2[C@H]([C@@H]3[C@@H](O)[C@@H]4[C@H]([C@H](C)C=C5OC(=O)[C@@](C)(O)[C@@]54C)[C@@]3(C)[C@H]1OC(C)=O)[C@@H](O)C(=O)[C@@]1(O)C[C@@H]3O[C@@H]3[C@H](OC(C)=O)[C@]21C [TACCALONOLIDE AB]
[37]
  Activity: Active
[10]
  IC50: 2770 nM
[38]
  inhibition: Active
[39]
  Activity: Active
